The values below come from ChEMBL document CHEMBL3826951, “Discovery of Benzocycloalkane Derivatives Efficiently Blocking Bacterial Virulence for the Treatment of Methicillin-Resistant S. aureus (MRSA) Infections by Targeting Diapophytoene Desaturase (CrtN)” (J Med Chem, 2016).

The target in data set [1] is T1, 4,4'-diapophytoene desaturase (4,4'-diaponeurosporene-forming) (Staphylococcus aureus (strain Newman)) (UniProt O07855).
T1 sequence (whole entry): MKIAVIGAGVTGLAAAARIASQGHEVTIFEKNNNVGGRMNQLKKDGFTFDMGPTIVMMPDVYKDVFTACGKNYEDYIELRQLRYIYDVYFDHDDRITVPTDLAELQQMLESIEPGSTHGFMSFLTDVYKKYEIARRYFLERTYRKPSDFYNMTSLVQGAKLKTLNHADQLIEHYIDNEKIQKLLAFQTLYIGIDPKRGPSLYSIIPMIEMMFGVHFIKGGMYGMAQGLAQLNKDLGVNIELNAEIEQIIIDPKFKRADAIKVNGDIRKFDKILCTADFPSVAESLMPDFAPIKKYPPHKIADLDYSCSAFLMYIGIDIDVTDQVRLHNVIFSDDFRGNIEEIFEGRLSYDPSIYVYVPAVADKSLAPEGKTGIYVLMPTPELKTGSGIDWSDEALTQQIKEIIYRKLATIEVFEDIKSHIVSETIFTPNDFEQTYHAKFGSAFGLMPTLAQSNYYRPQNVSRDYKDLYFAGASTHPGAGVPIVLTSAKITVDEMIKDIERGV
Description: Inhibition of diapophytoene desaturase in Staphylococcus aureus Newman assessed as 4,4'-diapophytoene formation by HPLC method. To be noted: Staphylococcus aureus subsp. aureus str. Newman.

The test system of data set [2] is Staphylococcus aureus. Kind of data set: Sensitization of methicillin-resistant Staphylococcus aureus Mu 50 to human whole blood assessed as cell survival at 1 uM after 6 hrs by serial dilution method (reference value: 16.11%). The following applies: Mu50, 6 h. Type of data set: functional.
In data set [3] the test system is Staphylococcus aureus. Kind of data set: Effect on Staphylococcus aureus Newman growth at 0.2 mM after overnight incubation by plate reader method. Type of data set: organism-based. The following applies: 200 µM. The method in brief:
(§1)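 DMSO stock (20 mM) diluted in TSB to final 0.2 or 0.05 mM, overlaid with paraffin, pre-warmed 4 h at 37 °C. Overnight cultures adjusted to OD600 ~1.0 and inoculated to final OD600 ≈ 0.05. DMSO-matched growth controls. Incubated overnight at 37 °C; OD600 read every 30 min.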

The test system of data set [4] is Trichophyton verrucosum. Description: Antifungal activity against naftifine-sensitive Trichophyton verrucosum after 7 days by serial dilution method. The class given is functional. The method in brief:
(§2)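 Broth serial dilution in 96-well plates per NCCLS recommendations. Medium: RPMI 1640 buffered with 0.165 M MOPS. Fungi were ATCC strains or clinical isolates.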

Data set [5] concerns Trichophyton rubrum. Description: Antifungal activity against naftifine-sensitive Trichophyton rubrum after 7 days by serial dilution method. Type of data set: functional. In short, it runs like this:
as §2

The test system of data set [6] is Staphylococcus aureus. Description: Sensitization of methicillin-resistant Staphylococcus aureus Mu 50 to H2O2-induced killing assessed as cell survival at 1 uM pre-incubated for 24 hrs before H2O2 exposure for 30 mins by serial dilution method (reference value: 30.67%). The class given is functional. To be noted: Mu50.
Data set [7] in a line: Aqueous solubility of the compound in water after 24 hrs by HPLC method. Type of data set: physicochemical. In short, it runs like this:
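Excess solid stirred in pure water for 24 h, then filtered. Filtrate analysed by HPLC (10 µL injection). Concentration read against a calibration curve of peak area versus concentration, built from methanol solutions at 50–800 µg/mL.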

The test system of data set [8] is Staphylococcus aureus. Kind of data set: Attenuation of methicillin-resistant Staphylococcus aureus Mu 50 virulence in BALB/c mouse systemic infection model assessed as decrease in bacterial survival in kidney at 50 mg/kg, ip administered every 12 hrs for 108 hrs followed by bacterial challenge after first 12 hrs of compound dosing measured 5 days post infection. Type of data set: functional, Mu50. In short, it runs like this:
(§3)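 Female BALB/c mice, 6-8 weeks old. Dosed ip every 12 h for 108 h. Challenged with 100 µL at 12 h: 1.6 × 10^8 CFU Mu50 or 4 × 10^7 CFU USA400 MW2. Sacrificed 5 days post-infection. Livers and kidneys homogenised in PBS/0.1% Triton X-100, serially plated on TSA, CFU counted; two-tailed Mann-Whitney.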

Data set [9] concerns Staphylococcus aureus. Kind of data set: Attenuation of Staphylococcus aureus Newman virulence in BALB/c mouse lethal infection model assessed as mouse survival administered ip every 12 hrs for 108 hrs followed by 2 x 10^7 CFU bacterial challenge after first 12 hrs of compound dosing measured 8 days post challenge. Type of data set: functional. The method in brief: (§4)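 Female BALB/c mice, 6-8 weeks old, kept specific pathogen-free. Dosed ip at 50 or 200 mg/kg every 12 h for 108 h (4.5 d). Challenged 12 h after the first dose with 2 × 10^7 CFU S. aureus Newman. Mortality followed; n = 15; log-rank test.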

In data set [10] the test system is Staphylococcus aureus. Kind of data set: Attenuation of methicillin-resistant Staphylococcus aureus Mu 50 virulence in BALB/c mouse systemic infection model assessed as decrease in bacterial survival in kidney at 200 mg/kg, ip administered every 12 hrs for 108 hrs followed by bacterial challenge after first 12 hrs of compound dosing measured 5 days post infection. Type of data set: functional, Mu50. The method in brief: as §3

The test system of data set [11] is Nannizzia gypsea. Kind of data set: Antifungal activity against naftifine-sensitive Microsporum gypseum after 7 days by serial dilution method. The class given is functional. The method in brief: as §2
Data set [12] concerns Staphylococcus aureus. Description: Effect on methicillin-resistant Staphylococcus aureus USA400 MW2 growth at 0.05 mM after overnight incubation by plate reader method. Type of data set: organism-based. The following applies: 50 µM. In short, it runs like this:
as §1

Data set [13] concerns Trichophyton mentagrophytes. Kind of data set: Antifungal activity against naftifine-sensitive Trichophyton mentagrophytes after 7 days by serial dilution method. Type of data set: functional. In short, it runs like this:
as §2

For data set [14], the system named is Staphylococcus aureus. Kind of data set: Attenuation of methicillin-resistant Staphylococcus aureus Mu 50 virulence in BALB/c mouse systemic infection model assessed as decrease in bacterial survival in liver at 50 mg/kg, ip administered every 12 hrs for 108 hrs followed by bacterial challenge after first 12 hrs of compound dosing measured 5 days post infection. Type of data set: functional, Mu50. The method in brief: as §3

Data set [15] has as its system Staphylococcus aureus. Kind of data set: Attenuation of methicillin-resistant Staphylococcus aureus USA400 MW2 virulence in BALB/c mouse systemic infection model assessed as decrease in bacterial survival in kidney at 200 mg/kg, ip administered every 12 hrs for 108 hrs followed by bacterial challenge after first 12 hrs of compound dosing measured 5 days post infection. Type of data set: functional. In short, it runs like this:
as §3

Data set [16] concerns Staphylococcus aureus. Description: Attenuation of methicillin-resistant Staphylococcus aureus USA400 MW2 virulence in BALB/c mouse systemic infection model assessed as decrease in bacterial survival in kidney at 50 mg/kg, ip administered every 12 hrs for 108 hrs followed by bacterial challenge after first 12 hrs of compound dosing measured 5 days post infection. The class given is functional. The method in brief:
as §3

The subject of data set [17] is Staphylococcus aureus. Description: Sensitization of methicillin-resistant Staphylococcus aureus USA400 MW2 to human whole blood assessed as cell survival at 1 uM after 6 hrs by serial dilution method (reference value: 10.8%). The class given is functional. To be noted: MW2 USA400, 6 h.
Data set [18] deals with Staphylococcus aureus. Kind of data set: Effect on methicillin-resistant Staphylococcus aureus Mu 50 growth at 0.05 mM after overnight incubation by plate reader method. The class given is organism-based, Mu50. To be noted: 50 µM. In short, it runs like this:
as §1

Data set [19] has as its system Staphylococcus aureus. Kind of data set: Sensitization of Staphylococcus aureus Newman to human whole blood assessed as cell survival at 1 uM after 6 hrs by serial dilution method (reference value: 26.67%). Type of data set: functional.
Data set [20] concerns Staphylococcus aureus. Kind of data set: Sensitization of methicillin-resistant Staphylococcus aureus USA400 MW2 to H2O2-induced killing assessed as cell survival at 1 uM pre-incubated for 24 hrs before H2O2 exposure for 30 mins by serial dilution method (reference value: 14.17%). The class given is functional.
Data set [21] relates to Staphylococcus aureus. Description: Attenuation of Staphylococcus aureus Newman virulence in BALB/c mouse lethal infection model assessed as mouse survival administered ip every 12 hrs for 108 hrs followed by 2 x 10^7 CFU bacterial challenge after first 12 hrs of compound dosing measured 4 days post challenge. Type of data set: functional. The method in brief: as §4

SMILES strings stand for the structures. Active and inactive are the calls of the source. No cut-off for these calls is given here. Bounds are passed on as bounds.

What is called solubility is the concentration that dissolves in the medium under given conditions. `COc1ccc(/C=C/CN(C)Cc2ccc3c(c2)CCCCC3)cc1.Cl`: in [1], the inhibition entry is “Active”. Also, the survival at 1 µM in [2] was found to be 0.4%; in data set [6], 4.44%; in data set [17], 0.2%; in data set [19] it was 1.83%; in [20], 0.96%. The Activity result is given as “Non-toxic” in data set [3]; 0.99 log10CFU in data set [8]; 2.27 log10CFU in data set [10]; “Non-toxic” in data set [12]; 2.44 log10CFU in data set [14]; 99.5% in data set [15]. For the same compound, the Activity in [16] was 99.5%; in data set [18], “Non-toxic”. Also, the “MIC=<80” value was determined as 8 µg/mL in [4], 8 µg/mL in data set [5], 16 µg/mL in data set [11] and 8 µg/mL in [13]. For the same compound, the concentration in solution in [7] (solubility at 24 h) was 4240 µg/mL. Also, the values for the Survival in [9] and in data set [21] were above 60% and 83%, respectively.
